# OX1R antag-1 – OX1R (human) antagonism; AID 485270; 330,000 compounds, 1.8% hits; inhibition, % at 6.6 µM; O43613; OX1R-expressing cells, FRET antagonist read-out; in the data active = inhibition mostly above about 38%, no sharp cut-off; inactive = mostly below about 40%
# Target sequence (O43613 whole entry, looked up): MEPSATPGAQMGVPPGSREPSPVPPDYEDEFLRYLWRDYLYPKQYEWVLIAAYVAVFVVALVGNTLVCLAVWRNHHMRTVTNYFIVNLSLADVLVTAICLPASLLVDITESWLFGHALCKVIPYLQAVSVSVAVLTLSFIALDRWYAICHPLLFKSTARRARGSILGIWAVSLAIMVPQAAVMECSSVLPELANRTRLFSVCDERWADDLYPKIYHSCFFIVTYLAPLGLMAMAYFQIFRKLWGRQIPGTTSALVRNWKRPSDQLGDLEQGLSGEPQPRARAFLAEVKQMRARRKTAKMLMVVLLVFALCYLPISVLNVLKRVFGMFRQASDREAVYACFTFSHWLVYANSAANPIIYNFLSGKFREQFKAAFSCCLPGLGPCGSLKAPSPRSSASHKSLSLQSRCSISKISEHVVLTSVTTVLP
# OX1R antag-2 – human HCRTR1 antagonism | O43613 | CHO/OX1R cells, Fluo-8 calcium fluorescence, orexin A | inhibition, % at 5 µM | 330,000 compounds, 0.43% hits | AID 434989;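 active = inhibition above its plate's threshold, mean inhibition of all tested compounds on the plate plus 3 SD, cut at about 37% in these data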
# TAAR1 agonist – human TAAR1 agonism | CHO RD-HGA16 TAAR1, Fluo-8 calcium fluorescence; vehicle wells 0%, saturating PEA agonist 100% | activation, % at 3 µM | 360,000 compounds, 0.99% hits;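 active = activation above the mean activation of all test compounds in the run plus 3 SD, cut at about 38% in these data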
#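 Test system: RD-HGA16 (CHO) cells co-expressing Gα16 and hTAAR1; dosing: one-point dosing at 3 µM (nominal); timing: 17-24 h seeding, 75 min 37 °C dye, 30 min RT; signal: kinetic Fluo-8 calcium fluorescence; read-out basis: % activation relative to PEA EC100 response; controls: DMSO and PEA EC100; replicates: n 1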
# GalR3 antagonist – blocks the human galanin receptor 3; inhibition, % at 3 µM; O60755; 360,000 compounds, 0.44% hits; HEK293 GalR3-CNG cAMP membrane potential fluorescence; galR3 body fused to GalR1 C-terminus;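 active = inhibition above the screen-wide average plus 3 SD, cut at about 13% in these data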;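 note: forskolin and galanin both at EC90 stimulate the cells; cAMP rise reported by CNG channel membrane potential dye signal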
# Target sequence (O60755 1-299 limits assumed): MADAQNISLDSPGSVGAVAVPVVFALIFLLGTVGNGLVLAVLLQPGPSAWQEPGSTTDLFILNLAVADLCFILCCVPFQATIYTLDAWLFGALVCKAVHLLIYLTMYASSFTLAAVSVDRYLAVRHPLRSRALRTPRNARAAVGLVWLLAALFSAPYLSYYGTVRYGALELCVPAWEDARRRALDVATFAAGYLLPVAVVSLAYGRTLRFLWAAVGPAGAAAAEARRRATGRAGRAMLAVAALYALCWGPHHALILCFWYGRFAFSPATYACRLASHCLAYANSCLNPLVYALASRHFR
# CHO parental Ca – counter-screen for OX1R antagonists: effect in parental CHO cells | parental CHO-K1, ATP-induced calcium, Fluo-8 fluorescence | inhibition, % at 5.6 µM | 330,000 compounds, 0.63% hits;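 active = inhibition above that plate's mean sample inhibition plus 3 SD, cut at about 26% in these data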
#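 Material: Parental CHO cells | Reagent: ATP | Compound dosing: Single nominal dose of 5.6 µM per compound | Detection: Intracellular calcium via Fluo-8 no-wash fluorescent dye | Read-out: % inhibition of ATP-induced calcium mobilization | Benchmarks: Low control ATP plus DMSO, high control DMSO only | Replicates: Singlicate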
# TAAR1 antagonist – antagonists of human TAAR1 | CHO RD-HGA16 TAAR1, Fluo-8 calcium fluorescence, antagonist | inhibition, % at 3 µM | 360,000 compounds, 1.5% hits | AID 624466;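 active = inhibition above a per-plate cutoff, the mean inhibition of test compounds on that plate plus 3 SD, cut at about 49% in these data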
#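 System: CHO RD-HGA16 cells bearing hTAAR1. Reagent: EC80 β-phenethylamine stimulus. Schedule: seeding 17-24 h prior, 75-min 37 °C, 30-min RT dye loading. Signal: Fluo-8 intracellular calcium dye fluorescence, real-time kinetic reads. Read-out: % inhibition from peak post-agonist over basal fluorescence ratio. Benchmarks: vehicle wells and EC80 agonist wells. Replicates: n of 1.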
# nonsel antag count – nonselective antagonism, TAAR1 counter-screen | counterscreen cell line, calcium fluorescence, antagonist mode | inhibition, % at 3 µM | 2,400 compounds, 77% hits | shares compounds with TAAR1 antagonist; in the data active = inhibition above about 22%;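 note: CHO-Ga16 host cells stimulated with ATP at an EC80 level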
# TAAR1 ant conf – human TAAR1 antagonism, confirmed; inhibition, % at 3 µM; 2,400 compounds, 40% hits; TAAR1-expressing cells, fluorescence antagonist read-out; shares compounds with TAAR1 antagonist; AID 651785; in the data active = inhibition above about 49%;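 note: CHO-Ga16 host cells challenged with agonist PEA near its EC80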
# Ga16 ag counter – nonselective Ga16 agonism, counter-screen | shares compounds with TAAR1 antagonist | 2,400 compounds, 18% hits | AID 651953 | activation, % at 3 µM | Ga16-expressing cells, calcium fluorescence, agonist counterscreen; in the data active = activation above about 12%
# TAAR1 ag count – TAAR1 agonism, antagonist counter-screen; shares compounds with TAAR1 antagonist; hTAAR1 cell line, fluorescence activation, agonist mode; activation, % at 3 µM; 2,400 compounds, 2% hits; AID 651955; in the data active = activation above about 37%;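 note: CHO cells stably expressing TAAR1 with calcium dye readout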
# Hits are given with their value; - = inactive; . = no result given. Sampled rows, rich in hits. Any-hit rate of the full collection: about 4.2%.
SMILES,OX1R antag-1,OX1R antag-2,TAAR1 agonist,GalR3 antagonist,CHO parental Ca,TAAR1 antagonist,nonsel antag count,TAAR1 ant conf,Ga16 ag counter,TAAR1 ag count
CC1CCN(C(=S)Nc2ccc(SC(F)F)cc2)CC1,-,-,-,-,-,-,.,.,.,.
O=C1c2ccccc2C(c2nnnn2Cc2ccccc2)N1CCc1c[nH]c2ccccc12 (stereo not drawn),.,.,-,-,.,72,40,62,-,-
NS(=O)(=O)c1cccc(NC(=O)c2cc(=O)c3ccccc3o2)c1,-,-,-,-,-,-,.,.,.,.
COc1ccc(-c2csc(N3CCN(c4cc5c(cc4Cl)nc(-c4ccncc4)n5CCOCCO)CC3)n2)cc1,-,-,-,-,-,50.2,34.1,-,-,-
O=C(CCNC(=O)c1ccc([N+](=O)[O-])cc1)Nc1ccc(Cl)c(S(=O)(=O)N2CCOCC2)c1,-,-,-,-,-,102.4,-,-,-,-
O=C(c1ccc(=O)n(Cc2ccccc2)n1)N1CCN(C/C=C/c2ccccc2)CC1,-,-,-,-,-,-,.,.,.,.
Cc1ccc(C)c(OCc2cc(C(=O)N3CCN(c4ccccc4)CC3)no2)c1,-,-,-,-,-,-,.,.,.,.
Cc1cc(=O)c(C(=O)c2ccccc2)c(C)o1,-,-,-,-,-,-,.,.,.,.
O=C(COc1cccc(Cl)c1)Nc1nc(-c2ccc(S(=O)(=O)N3CCOCC3)cc2)cs1,.,.,-,-,.,-,.,.,.,.
CCN(CC)S(=O)(=O)c1ccc2[nH]cc(C(=O)NCCC3=CCCCC3)c(=O)c2c1,-,-,-,-,-,67,32,-,-,-
Cc1cccc(OCCC(=O)Nc2ccc(C)c(S(=O)(=O)N3CCOCC3)c2)c1,-,-,-,-,-,-,.,.,.,.
O=C1CN(c2nc(-c3cccnc3)nc3sc4c(c23)CCCC4)CCN1,-,-,-,-,-,-,.,.,.,.
COc1ccc(N(C(=O)c2snc(C(N)=O)c2N)C(C(=O)NC2CCCCC2)c2ccc(C)o2)cc1 (stereo not drawn),-,-,-,-,-,-,.,.,.,.
O=C(CCC(=O)N(CC(=O)NC1CCCCC1)Cc1ccco1)Nc1nccs1,-,-,-,-,-,-,.,.,.,.
COc1ccc(C2c3c(-c4ccccc4O)n[nH]c3C(=O)N2CCc2ccc(OC)c(OC)c2)cc1 (stereo not drawn),-,-,-,-,-,-,.,.,.,.
Cc1cc(C)nc(SCC(=O)N2CCCCC2)n1,-,-,-,-,-,-,.,.,.,.
COc1cccc(C(=O)Nc2ccc(C(=O)c3ccccc3)cc2)c1,-,-,-,-,-,67,32,-,-,-
O=C(NCCN1C(=O)S/C(=C\c2ccccc2)C1=O)C1CCN(S(=O)(=O)c2cccs2)CC1,-,-,-,-,-,67,46,52,15,-
COc1ccc(CN2CCN(C(c3ccc(F)cc3)c3ccc(F)cc3)CC2)c(OC)c1OC,-,-,-,-,-,56,-,-,-,-
COc1ccc(-c2[nH]c3ccccc3c2SCCN)cc1,-,-,-,-,-,-,.,.,.,.
O=C1CCc2ccc(OCCCCN3CCN(c4cccc(Cl)c4Cl)CC3)cc2N1,-,-,-,-,-,63,46,-,16,-
CC(C)(C)NC(=O)CSc1nc(-c2ccccc2)c(-c2ccccc2)[nH]1,-,-,-,-,-,-,.,.,.,.
COc1ccc(-c2nc3ccc(Br)cn3c2Cc2ccccc2C(F)(F)F)cc1OC,.,.,-,-,.,-,.,.,.,.
O=C(CSc1nnnn1C1CCCC1)NCCc1ccccc1,-,-,-,-,-,55,-,73,-,52
CCOc1ccc(S(=O)(=O)N(CC(=O)NCc2cccnc2)c2ccc(F)cc2)cc1,-,-,-,-,-,64.9,28.7,49.3,12.8,-
SMILES,OX1R antag-1,OX1R antag-2,TAAR1 agonist,GalR3 antagonist,CHO parental Ca,TAAR1 antagonist,nonsel antag count,TAAR1 ant conf,Ga16 ag counter,TAAR1 ag count
CCCC(C)NC(=O)Cc1ccc(Br)cc1 (stereo not drawn),-,-,-,-,-,-,.,.,.,.
O=C(c1ccccc1)N1CCC(=O)N(C(CO)Cc2ccccc2)CC1 (stereo not drawn),-,-,-,-,-,-,.,.,.,.
Cc1cn([C@H]2C[C@H](O)[C@@H](CNCc3ccc(-c4cc(Cl)ccc4C(F)(F)F)o3)O2)c(=O)[nH]c1=O,.,.,-,-,.,-,.,.,.,.
O=C(NCCN1CCOCC1)c1ccccc1N1C(=O)[C@@H]2Cc3c([nH]c4ccccc34)C(c3ccc(F)cc3)N2C1=O (stereo partly drawn),-,-,-,-,-,50,-,-,-,-
COc1ccc(OC)c(N(CC(=O)NCc2ccccc2)S(=O)(=O)c2ccc(OC)c(OC)c2)c1,-,-,-,-,-,50.9,21.6,-,-,-
CCOC(=O)c1cncc(NC(=O)c2ccccc2)c1,-,-,-,-,-,-,.,.,.,.
C=CCN1C(=O)CSc2ccc(C(=O)NCCC3=CCCCC3)cc21,-,-,-,-,-,55,38,50,14,-
CN(C(=O)CCNC(=O)N1CC(=O)Nc2ccccc21)C1CCCCC1,-,-,-,-,-,-,.,.,.,.
CCOC(=O)c1cc(NC(=O)Cc2ccc(S(=O)(=O)N3CCOCC3)s2)cc(C(=O)OCC)c1,-,-,-,-,-,76,29,-,-,-
COC(=O)[C@]12CCCCC=C1N(Cc1ccco1)C(=O)[C@H](CC(=O)N1CCN(C(=O)c3ccco3)CC1)C2,.,.,-,-,.,-,.,.,.,.
Cc1ccc(-c2nn(-c3cccc(F)c3)cc2CNCc2cccnc2)o1,-,-,-,-,-,66.0,30.7,-,-,-
CS(=O)(=O)N1CCc2cc(-c3csc(NC(=O)C(c4ccccc4)c4ccccc4)n3)ccc21,-,-,-,-,-,-,.,.,.,.
CC(=O)NCCn1c(SCC(=O)NCCc2ccc(S(N)(=O)=O)cc2)nc2ccccc2c1=O,-,-,-,-,-,-,.,.,.,.
Cc1cc(/C=N\NC(=O)CC(=O)NC2CCCCC2)c(C)n1-c1ccc(Cl)c(Cl)c1,-,-,-,-,-,56.1,-,70.6,-,-
COc1ccc(C2C(C(=O)N3CCN(c4ccccn4)CC3)CC(=O)N2c2ccc(OC)cc2)cc1 (stereo not drawn),-,-,-,-,-,56.6,25.7,-,12.9,-
O=C(CSc1nnc2c(n1)[nH]c1ccccc12)Nc1cccc(S(=O)(=O)N2CCOCC2)c1,-,-,-,-,-,70,43,52,-,-
COc1ccc(-n2c(SCC(=O)NCC3CCCO3)nc3c(c2=O)SCC3)cc1OC (stereo not drawn),-,-,-,-,-,-,.,.,.,.

# Source: PubChem BioAssay
